Experiments:
[1] = biological target: Melanin-concentrating hormone receptor 1 (Homo sapiens, UniProt Q99705); test: Displacement of 125I-MCH from MCH-R1 expressed in IMR-32 cells; format: cell-based
[2] = biological target: Voltage-gated inwardly rectifying potassium channel KCNH2 (Homo sapiens, UniProt Q12809); test: Displacement of 3H-dofetilide from hERG-expressing HEK membrane homogenates
[3] = biological target: Melanin-concentrating hormone receptor (Homo sapiens, UniProt Q969V1+Q99705); test: Inhibition of MCH-mediated calcium release in IMR-32 cells; format: functional, cell-based
[4] = system: Mus musculus; test: (§1) Half-life in plasma of DIO mice after 10 mg/kg peroral dose; format: ADME, organism-based; set-up: dose 10 mg/kg, route oral; conditions: in vivo, po
Procedure, shortened: (§2)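 Single oral dose, 10 mg/kg in 1% Tween 80/water, to DIO mice; plasma and brain sampled over time. Cmax = average of the three mice with highest concentrations ± SEM. Mean concentration data fitted multi-exponentially; AUC0-t by linear trapezoidal rule, extrapolated to infinity with Ct/β added.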

[5] = system: Mus musculus; test: Plasma Cmax in DIO mice after 10 mg/kg peroral dose; format: ADME, organism-based; set-up: dose 10 mg/kg, route oral; conditions: in vivo, po; procedure, shortened: as §2
[6] = Brain Cmax in DIO mice after 10 mg/kg peroral dose; format: ADME, organism-based; set-up: dose 10 mg/kg, route oral; conditions: mouse, po; procedure, shortened: as §2
[7] = system: Mus musculus; test: Brain AUC in DIO mice after 10 mg/kg peroral dose; format: ADME, organism-based; set-up: dose 10 mg/kg, route oral; conditions: in vivo, po; procedure, shortened: as §2
[8] = system: Mus musculus; test: Plasma AUC in DIO mice after 10 mg/kg peroral dose; format: ADME, organism-based; set-up: dose 10 mg/kg, route oral; conditions: in vivo, po; procedure, shortened: as §2
[9] = as §1; format: ADME, organism-based; set-up: dose 10 mg/kg, route oral; conditions: mouse, plasma, po; procedure, shortened: as §2

Chain of Melanin-concentrating hormone receptor 1 (Q99705 whole entry): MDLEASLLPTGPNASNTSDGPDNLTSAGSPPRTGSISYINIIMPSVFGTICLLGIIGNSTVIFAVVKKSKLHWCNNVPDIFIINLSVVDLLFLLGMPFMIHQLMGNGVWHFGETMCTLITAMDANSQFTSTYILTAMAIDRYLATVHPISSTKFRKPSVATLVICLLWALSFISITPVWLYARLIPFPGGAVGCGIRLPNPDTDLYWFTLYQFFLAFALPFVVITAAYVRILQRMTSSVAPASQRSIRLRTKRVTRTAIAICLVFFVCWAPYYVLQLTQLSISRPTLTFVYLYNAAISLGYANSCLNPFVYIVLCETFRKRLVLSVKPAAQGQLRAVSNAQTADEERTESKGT
Chain of Voltage-gated inwardly rectifying potassium channel KCNH2 (Q12809 whole entry): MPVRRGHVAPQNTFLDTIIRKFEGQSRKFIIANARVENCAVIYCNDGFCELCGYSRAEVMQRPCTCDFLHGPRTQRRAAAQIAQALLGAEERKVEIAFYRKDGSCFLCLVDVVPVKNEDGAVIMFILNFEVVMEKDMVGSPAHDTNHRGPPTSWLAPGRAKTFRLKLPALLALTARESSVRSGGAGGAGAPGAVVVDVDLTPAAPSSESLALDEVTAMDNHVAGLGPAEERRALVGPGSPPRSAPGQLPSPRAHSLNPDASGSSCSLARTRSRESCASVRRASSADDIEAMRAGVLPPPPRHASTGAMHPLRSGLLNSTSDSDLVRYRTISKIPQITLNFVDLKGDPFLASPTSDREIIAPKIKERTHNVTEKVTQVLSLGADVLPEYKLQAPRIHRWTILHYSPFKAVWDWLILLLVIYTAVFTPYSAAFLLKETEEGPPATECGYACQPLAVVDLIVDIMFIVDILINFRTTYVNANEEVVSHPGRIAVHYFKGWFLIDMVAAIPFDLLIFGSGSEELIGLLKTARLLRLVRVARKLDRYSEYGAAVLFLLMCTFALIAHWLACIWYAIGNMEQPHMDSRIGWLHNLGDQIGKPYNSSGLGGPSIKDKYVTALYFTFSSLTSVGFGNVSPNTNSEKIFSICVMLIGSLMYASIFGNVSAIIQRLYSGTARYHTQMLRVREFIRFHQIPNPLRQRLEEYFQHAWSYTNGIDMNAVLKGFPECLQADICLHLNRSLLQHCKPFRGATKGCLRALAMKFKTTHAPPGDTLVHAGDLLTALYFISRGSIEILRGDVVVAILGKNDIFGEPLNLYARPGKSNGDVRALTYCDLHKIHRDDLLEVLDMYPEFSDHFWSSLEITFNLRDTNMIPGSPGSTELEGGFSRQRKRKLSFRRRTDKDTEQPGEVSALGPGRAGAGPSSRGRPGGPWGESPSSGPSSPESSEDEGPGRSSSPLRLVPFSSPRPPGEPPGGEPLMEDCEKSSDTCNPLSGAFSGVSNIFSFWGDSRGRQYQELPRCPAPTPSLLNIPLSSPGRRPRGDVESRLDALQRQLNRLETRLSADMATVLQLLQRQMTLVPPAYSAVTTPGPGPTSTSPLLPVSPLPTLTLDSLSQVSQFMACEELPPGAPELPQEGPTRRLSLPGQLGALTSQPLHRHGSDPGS

SMILES	IC50 [1] [nM]	IC50 [3] [nM]	T1/2 [4] [h]	Cmax [5] [ng/mL]	Cmax [6] [ng/g]	AUC [7] [µg·h/g]	AUC [8] [ng·h/mL]	half-life [9] [h]	IC50 [2] [nM]
O=C1COc2cc3c(cc2N1)C(N1CCC(NC(=O)c2cc(=O)c4ccc(F)cc4o2)CC1)CC3 (centres undefined)	21	95	–	–	–	–	–	–	14600
O=C(NC1CCN(C2CCc3c2ccc2c3OCO2)CC1)c1cc(=O)c2ccc(F)cc2o1 (centres undefined)	76	2750	–	–	–	–	–	–	5860
CC(=O)Nc1ccc2c(c1)C(N1CCC(NC(=O)c3cc(=O)c4ccc(F)cc4o3)CC1)CC2 (single isomer, unassigned; (+))	2570	> 10000	1.3	1410	17	0.043	3760	–	–

These reach a lower IC50 [1]. Values come first.

IC50 [1] [nM]	IC50 [3] [nM]	T1/2 [4] [h]	Cmax [5] [ng/mL]	Cmax [6] [ng/g]	AUC [7] [µg·h/g]	AUC [8] [ng·h/mL]	half-life [9] [h]	SMILES	IC50 [2] [nM]
11	173	–	–	–	–	–	–	O=C(NC1CCN(C2CCc3cc4oc(=O)[nH]c4cc32)CC1)c1cc(=O)c2ccc(F)cc2o1 (centres undefined)	25000
4	26	–	14600	–	0	41600	2.3	CC(=O)Nc1ccc2c(c1)C(N1CCC(NC(=O)c3cc(=O)c4ccc(F)cc4o3)CC1)CC2 (single isomer, unassigned; (-))	–
3	56	–	–	–	–	–	–	CC(=O)Nc1ccc2c(c1)C(N1CCC(NC(=O)c3cc(=O)c4ccc(F)cc4o3)CC1)CC2 (stereo in doubt; 16)	–

— ChEMBL document CHEMBL1137584, “Constrained 7-fluorocarboxychromone-4-aminopiperidine based Melanin-concentrating hormone receptor 1 antagonists: the effects of chirality on substituted indan-1-ylamines” (Bioorg Med Chem Lett, 2007)
